From ChEMBL document CHEMBL3769331, “Discovery of a new selective inhibitor of A Disintegrin And Metalloprotease 10 (ADAM-10) able to reduce the shedding of NKG2D ligands in Hodgkin's lymphoma cell models” (Eur J Med Chem, 2016)

Tests used:
[1] = biological target: T1, Disintegrin and metalloproteinase domain-containing protein 10 (Homo sapiens, UniProt O14672); assay: Inhibition of ADAM-10 in human L540 cells assessed as reduction in pervanadate-induced soluble MICB shedding after 24 hrs by ELISA; format: cell-based, L-540
T1 sequence (O14672 whole entry): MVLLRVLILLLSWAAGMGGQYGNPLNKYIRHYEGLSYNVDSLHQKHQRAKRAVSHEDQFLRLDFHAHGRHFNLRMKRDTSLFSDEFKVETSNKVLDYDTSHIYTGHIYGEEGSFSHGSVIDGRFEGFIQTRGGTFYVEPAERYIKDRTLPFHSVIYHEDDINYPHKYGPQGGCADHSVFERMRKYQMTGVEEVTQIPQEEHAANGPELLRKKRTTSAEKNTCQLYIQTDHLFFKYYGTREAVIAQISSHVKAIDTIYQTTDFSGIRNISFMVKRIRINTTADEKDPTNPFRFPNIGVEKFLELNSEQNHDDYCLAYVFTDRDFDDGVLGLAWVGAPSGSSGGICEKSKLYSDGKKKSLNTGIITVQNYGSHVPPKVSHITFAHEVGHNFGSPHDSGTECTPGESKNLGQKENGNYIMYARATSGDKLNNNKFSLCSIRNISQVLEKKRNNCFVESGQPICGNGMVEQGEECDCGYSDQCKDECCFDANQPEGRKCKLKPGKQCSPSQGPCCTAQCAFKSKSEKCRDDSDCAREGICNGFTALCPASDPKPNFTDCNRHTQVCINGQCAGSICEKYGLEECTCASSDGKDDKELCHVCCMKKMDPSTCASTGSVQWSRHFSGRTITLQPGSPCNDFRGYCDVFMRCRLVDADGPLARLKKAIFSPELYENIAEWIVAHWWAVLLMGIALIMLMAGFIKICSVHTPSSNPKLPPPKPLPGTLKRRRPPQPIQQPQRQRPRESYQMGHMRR
Procedure, shortened: (§1)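 Supernatants taken from HL cultures before and after 24 h inhibitor exposure, 10 to 0.1 µM. 100 µM sodium orthovanadate was activated to pervanadate with 100 µM H2O2 and added for 40 min before harvest. Soluble MIC-B measured by ELISA against a MIC-B/Fc chimera standard curve. The DMSO+pervanadate supernatant was set as 100% shedding. Triplicate wells, 3 independent experiments.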

[2] = biological target: T1, Disintegrin and metalloproteinase domain-containing protein 10; assay: Inhibition of ADAM-10 in human L428 cells assessed as reduction in pervanadate-induced soluble MICB shedding after 24 hrs by ELISA; format: cell-based, L-428; procedure, shortened: as §1
[3] = biological target: T1, Disintegrin and metalloproteinase domain-containing protein 10; assay: Inhibition of ADAM-10 in human KM-H2 cells assessed as reduction in pervanadate-induced soluble ULBP3 shedding after 24 hrs by ELISA; format: cell-based
Procedure, shortened: (§2)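 Supernatants collected before and after 24 h inhibitor exposure, 10 to 0.1 µM. 100 µM sodium orthovanadate was activated to pervanadate with 100 µM H2O2 and added for 40 min before harvest. Soluble ULBP3 or ALCAM measured by ELISA.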

[4] = biological target: T1, Disintegrin and metalloproteinase domain-containing protein 10; assay: Inhibition of ADAM-10 in human L540 cells assessed as reduction in pervanadate-induced soluble ULBP3 shedding after 24 hrs by ELISA; format: cell-based, L-540; procedure, shortened: as §2
[5] = biological target: T1, Disintegrin and metalloproteinase domain-containing protein 10; assay: Inhibition of recombinant human ADAM-10 using Mca-Lys-Pro-Leu-Gly-Leu-Dap(Dnp)-Ala-Arg-NH2 as substrate after 1 hr by fluorometric assay
Procedure, shortened: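 Recombinant human ADAM-10, final 20 nM, preincubated with inhibitor for 1 h at 37 °C in Tris 25 mM pH 9, ZnCl2 25 µM, Brij-35 0.005%. Substrate final 10 µM. Fluorescence (ex 325/em 400 nm) read every 15 s for 20 min. Duplicates; IC50 from vi/vo = 1/(1+[I]/IC50).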

[6] = biological target: Matrix metalloproteinase-9 (Homo sapiens, UniProt P14780); assay: Inhibition of recombinant human MMP-9 using Mca-Lys-Pro-Leu-Gly-Leu-Dap(Dnp)-Ala-Arg-NH2 as substrate after 3 hrs by fluorometric assay
Sequence of Matrix metalloproteinase-9 (P14780 whole entry): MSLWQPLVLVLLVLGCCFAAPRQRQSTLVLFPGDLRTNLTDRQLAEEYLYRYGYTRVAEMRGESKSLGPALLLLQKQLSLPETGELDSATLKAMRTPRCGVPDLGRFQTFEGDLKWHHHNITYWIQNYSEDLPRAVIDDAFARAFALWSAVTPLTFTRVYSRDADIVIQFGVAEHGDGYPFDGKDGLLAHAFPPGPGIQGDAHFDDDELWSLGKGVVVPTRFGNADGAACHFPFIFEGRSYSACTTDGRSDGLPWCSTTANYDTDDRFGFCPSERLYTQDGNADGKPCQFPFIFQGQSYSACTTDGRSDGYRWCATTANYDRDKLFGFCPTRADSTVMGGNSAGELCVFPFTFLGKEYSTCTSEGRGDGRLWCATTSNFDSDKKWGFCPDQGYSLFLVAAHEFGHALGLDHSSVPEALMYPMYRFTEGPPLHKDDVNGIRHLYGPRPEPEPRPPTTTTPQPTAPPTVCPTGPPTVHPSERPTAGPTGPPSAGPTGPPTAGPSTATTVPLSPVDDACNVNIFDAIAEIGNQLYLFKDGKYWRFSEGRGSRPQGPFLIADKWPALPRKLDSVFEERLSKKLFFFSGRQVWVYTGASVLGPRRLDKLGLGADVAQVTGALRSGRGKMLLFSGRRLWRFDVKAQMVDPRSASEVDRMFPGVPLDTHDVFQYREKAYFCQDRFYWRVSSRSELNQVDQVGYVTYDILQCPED
Procedure, shortened: (§3)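 Pro-MMPs were activated with APMA: MMP-1 2 mM for 2 h, MMP-2 2 mM for 1 h, MMP-9 1 mM for 1 h, all at 37 °C. Final enzyme: MMP-1 2.0 nM, MMP-2 0.56 nM, MMP-9 1.3 nM. Enzyme was preincubated with inhibitor for 3 h at 25 °C in Tris 50 mM pH 7.5, NaCl 150 mM, CaCl2 10 mM, Brij-35 0.05%, DMSO 1%. Substrate final 2 µM. Fluorescence (ex 325/em 400 nm) read every 15 s for 20 min. Duplicates; IC50 from vi/vo = 1/(1+[I]/IC50).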

[7] = biological target: T1, Disintegrin and metalloproteinase domain-containing protein 10; assay: Inhibition of ADAM-10 in human KM-H2 cells assessed as reduction in pervanadate-induced soluble MICB shedding after 24 hrs by ELISA; format: cell-based; procedure, shortened: as §1
[8] = biological target: T2, Disintegrin and metalloproteinase domain-containing protein 17 (Homo sapiens, UniProt P78536); assay: Inhibition of ADAM-17 in human KM-H2 cells assessed as reduction in pervanadate-induced soluble ALCAM shedding after 24 hrs by ELISA; format: cell-based; procedure, shortened: as §2
T2 sequence (P78536 whole entry, the tested form may be a part): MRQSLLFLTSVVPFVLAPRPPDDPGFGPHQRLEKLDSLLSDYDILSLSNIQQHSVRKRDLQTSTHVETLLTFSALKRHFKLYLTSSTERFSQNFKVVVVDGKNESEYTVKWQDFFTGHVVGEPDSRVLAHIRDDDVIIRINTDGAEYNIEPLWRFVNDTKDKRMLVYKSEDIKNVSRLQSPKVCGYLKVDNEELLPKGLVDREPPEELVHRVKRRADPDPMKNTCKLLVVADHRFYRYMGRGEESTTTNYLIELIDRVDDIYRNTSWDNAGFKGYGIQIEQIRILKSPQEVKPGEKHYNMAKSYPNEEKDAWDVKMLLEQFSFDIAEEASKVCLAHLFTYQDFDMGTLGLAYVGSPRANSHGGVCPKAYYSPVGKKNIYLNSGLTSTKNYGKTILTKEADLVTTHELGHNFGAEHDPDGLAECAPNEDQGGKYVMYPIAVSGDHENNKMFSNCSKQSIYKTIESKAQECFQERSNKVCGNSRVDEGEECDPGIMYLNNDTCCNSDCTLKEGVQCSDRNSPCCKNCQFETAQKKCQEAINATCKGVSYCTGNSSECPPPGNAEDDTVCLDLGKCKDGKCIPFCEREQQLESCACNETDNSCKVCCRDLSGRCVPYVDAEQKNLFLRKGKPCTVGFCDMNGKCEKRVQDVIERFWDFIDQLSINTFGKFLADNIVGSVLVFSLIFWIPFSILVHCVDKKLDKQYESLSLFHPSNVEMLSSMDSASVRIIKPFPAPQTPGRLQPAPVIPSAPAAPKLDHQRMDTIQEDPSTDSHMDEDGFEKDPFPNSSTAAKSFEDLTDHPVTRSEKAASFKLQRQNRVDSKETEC

[9] = biological target: T3, Interstitial collagenase (Homo sapiens, UniProt P03956); assay: Inhibition of human MMP-1 using Mca-Lys-Pro-Leu-Gly-Leu-Dap(Dnp)-Ala-Arg-NH2 as substrate after 3 hrs by fluorometric assay; procedure, shortened: as §3
T3 sequence (P03956 whole entry): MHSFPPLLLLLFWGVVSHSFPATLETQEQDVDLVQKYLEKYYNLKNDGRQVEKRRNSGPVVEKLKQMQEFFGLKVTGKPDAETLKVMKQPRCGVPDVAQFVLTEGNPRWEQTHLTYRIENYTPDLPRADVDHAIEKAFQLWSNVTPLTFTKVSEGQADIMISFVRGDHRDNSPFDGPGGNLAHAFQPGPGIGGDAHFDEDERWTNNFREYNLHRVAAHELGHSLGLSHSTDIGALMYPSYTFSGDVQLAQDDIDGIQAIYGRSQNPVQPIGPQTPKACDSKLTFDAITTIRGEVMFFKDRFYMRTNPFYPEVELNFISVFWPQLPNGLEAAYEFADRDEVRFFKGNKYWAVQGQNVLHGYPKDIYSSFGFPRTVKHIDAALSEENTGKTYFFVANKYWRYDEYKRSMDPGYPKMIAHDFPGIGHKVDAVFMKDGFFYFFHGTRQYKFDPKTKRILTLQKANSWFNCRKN

[10] = biological target: 72 kDa type IV collagenase (Homo sapiens, UniProt P08253); assay: Inhibition of recombinant human MMP-2 using Mca-Lys-Pro-Leu-Gly-Leu-Dap(Dnp)-Ala-Arg-NH2 as substrate after 3 hrs by fluorometric assay; procedure, shortened: as §3
Sequence of 72 kDa type IV collagenase (P08253 whole entry, the tested form may be a part): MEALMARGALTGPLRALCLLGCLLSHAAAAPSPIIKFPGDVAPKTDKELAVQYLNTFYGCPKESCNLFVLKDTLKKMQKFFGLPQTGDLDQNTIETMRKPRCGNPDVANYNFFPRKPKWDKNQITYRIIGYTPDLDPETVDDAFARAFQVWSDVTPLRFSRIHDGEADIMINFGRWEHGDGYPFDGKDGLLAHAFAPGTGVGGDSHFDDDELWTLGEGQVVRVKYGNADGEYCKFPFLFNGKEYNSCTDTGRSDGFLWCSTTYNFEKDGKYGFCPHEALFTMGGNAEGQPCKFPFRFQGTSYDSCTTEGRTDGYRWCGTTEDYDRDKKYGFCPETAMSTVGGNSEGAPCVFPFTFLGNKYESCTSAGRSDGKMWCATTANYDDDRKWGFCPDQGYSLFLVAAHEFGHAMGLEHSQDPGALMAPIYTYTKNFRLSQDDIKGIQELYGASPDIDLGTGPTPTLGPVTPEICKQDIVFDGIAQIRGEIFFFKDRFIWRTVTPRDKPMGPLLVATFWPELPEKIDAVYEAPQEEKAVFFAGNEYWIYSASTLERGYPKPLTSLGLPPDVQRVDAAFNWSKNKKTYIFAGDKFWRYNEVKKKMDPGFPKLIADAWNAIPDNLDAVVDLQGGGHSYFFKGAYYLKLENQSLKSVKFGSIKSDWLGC

[11] = biological target: T1, Disintegrin and metalloproteinase domain-containing protein 10; assay: Inhibition of ADAM-10 in human L428 cells assessed as reduction in pervanadate-induced soluble ULBP3 shedding after 24 hrs by ELISA; format: cell-based, L-428; procedure, shortened: as §2
[12] = biological target: Matrix metalloproteinase-14 (Homo sapiens, UniProt P50281); assay: Inhibition of recombinant human MMP-14 using Mca-Lys-Pro-Leu-Gly-Leu-Dap(Dnp)-Ala-Arg-NH2 as substrate after 3 hrs by fluorometric assay
Procedure, shortened: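 MMP-14 catalytic domain, final 1.0 nM, preincubated with inhibitor for 3 h at 25 °C in Tris 50 mM pH 7.5, NaCl 150 mM, CaCl2 10 mM, Brij-35 0.05%, DMSO 1%. Substrate final 2 µM. Fluorescence (ex 325/em 400 nm) read every 15 s for 20 min. Duplicates; IC50 from the vi/vo equation.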

[13] = biological target: T2, Disintegrin and metalloproteinase domain-containing protein 17; assay: Inhibition of recombinant human ADAM-17 using Mca-Lys-Pro-Leu-Gly-Leu-Dap(Dnp)-Ala-Arg-NH2 as substrate after 30 mins by fluorometric assay
Procedure, shortened: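 Recombinant human ADAM-17, final 5 nM, preincubated with inhibitor for 30 min at 37 °C in Tris 25 mM pH 9, ZnCl2 25 µM, Brij-35 0.005%. Substrate final 2 µM. Fluorescence (ex 325/em 400 nm) read every 15 s for 20 min. Duplicates; IC50 from vi/vo = 1/(1+[I]/IC50).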

[14] = biological target: T2, Disintegrin and metalloproteinase domain-containing protein 17; assay: Inhibition of ADAM-17 in human L428 cells assessed as reduction in pervanadate-induced soluble ALCAM shedding after 24 hrs by ELISA; format: cell-based, L-428; procedure, shortened: as §2
[15] = Cytotoxicity against human L540 cells assessed as cell viability at 10 uM after 72 to 96 hrs by JC-1 staining-based fluorescence assay; design: species or system L-540; conditions: read-out: Activity
Procedure, shortened: (§4)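 HL cell lines from DSMZ exposed to inhibitor at 10 µM for 72 and 96 h. Viability read as mitochondrial potential by staining with the dual-emission fluorescent probe JC-1.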

[16] = Cytotoxicity against human KM-H2 cells assessed as cell viability at 10 uM after 72 to 96 hrs by JC-1 staining-based fluorescence assay; conditions: read-out: Activity; procedure, shortened: as §4
[17] = Cytotoxicity against human L428 cells assessed as cell viability at 10 uM after 72 to 96 hrs by JC-1 staining-based fluorescence assay; design: species or system L-428; conditions: read-out: Activity; procedure, shortened: as §4

| SMILES | IC50 [1] | IC50 [2] | IC50 [3] | IC50 [4] | IC50 [5] | IC50 [6] | IC50 [7] | IC50 [8] | IC50 [9] | IC50 [10] | IC50 [11] | IC50 [12] | IC50 [13] | IC50 [14] | viability at 10 µM [15] | viability at 10 µM [16] | viability at 10 µM [17] |
| --- | --- | --- | --- | --- | --- | --- | --- | --- | --- | --- | --- | --- | --- | --- | --- | --- | --- |
| CNC(=O)[C@@H](NC(=O)[C@H](CCCc1ccccc1)[C@H](C)N(O)C=O)C(C)(C)C | 12 µM | 12 µM | 10 µM | 10 µM | 0.027 µM | 0.0051 µM | 12 µM | 10 µM | 0.125 µM | 0.0021 µM | 15 µM | 0.088 µM | 0.86 µM | 10 µM | – | – | – |
| O=C(NCCC[C@@H](NS(=O)(=O)c1ccc(OCc2cc(Br)cc(Br)c2)cc1)C(=O)NO)OCc1ccccc1 | 15 µM | 15 µM | 15 µM | 12 µM | – | – | 15 µM | 0.5 µM | – | – | 10 µM | – | – | 0.1 µM | > 96% | > 96% | > 96% |
| Cc1cc(C#N)ccc1N1CCN(S(=O)(=O)N[C@H](CCCNC(=O)OCc2ccccc2)C(=O)NO)CC1 | 12 µM | 7 µM | 10 µM | 10 µM | 0.0092 µM | 4.5 µM | 7 µM | 1 µM | > 200 µM | 0.37 µM | 10 µM | 50 µM | 0.09 µM | 1 µM | > 96% | > 96% | > 96% |
| Cc1cc(C#N)ccc1N1CCN(S(=O)(=O)N2CSC[C@@H]2C(=O)NO)CC1 | 7 µM | 5 µM | 7 µM | 7 µM | 0.04 µM | 24 µM | 5 µM | 10 µM | 346 µM | 5.4 µM | 5 µM | 100 µM | 1.5 µM | 12 µM | > 96% | > 96% | > 96% |
